Our source for the IC50, minimal effective concentration and Activity values is ChEMBL document CHEMBL1143293, “5-Substituted pyrido[2,3-d]pyrimidine, an inhibitor against three receptor tyrosine kinases” (Bioorg Med Chem Lett, 2009).

In series [1] the test system is HUVEC. Nature of the series: Inhibition of rhFGF2-induced HUVEC proliferation. Type of series: functional, cell-based. The following applies: Homo sapiens; for minimal effective concentration: read-out: MEC. Put shortly:
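HUVEC proliferation was induced with recombinant human FGF-2 in the presence of compound. Inhibition was reported as IC50 (μM) and as the minimum effective concentration.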

Series [2] concerns the target Platelet-derived growth factor receptor beta (Homo sapiens, UniProt P09619). Nature of the series: Inhibition of PDGFRbeta.
Series [3] addresses Epidermal growth factor receptor (Homo sapiens, UniProt P00533).
In series [4] the target is Fibroblast growth factor receptor 1 (Homo sapiens, UniProt P11362). Nature of the series: Inhibition of human FGFR1 expressed in insect cells by HTRF method.
For series [5], the target named is Vascular endothelial growth factor receptor 2 (Homo sapiens, UniProt P35968). Description: Inhibition of VEGFR2.
Series [6] relates to HUVEC. Description: Inhibition of recombinant human FGF2-induced ERK phosphorylation in HUVEC cells by Western blot. Type of series: cell-based.
Series [7] concerns HUVEC. Nature of the series: Antiangiogenic activity in HUVEC cells assessed incomplete narrow tube formation after 4 hrs by tube formation assay. It is filed as functional, cell-based. The following applies: Homo sapiens. Put shortly: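 HUVEC seeded onto wells coated with Matrigel, with compound present at 1, 3, 10 and 25 μM; FGF-2-stimulated and untreated controls included. After 4 h at 37 °C, cultures were fixed with glutaraldehyde and the length of the capillary-like tubes was measured. Data are means + SD of four wells from a representative experiment.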

In series [8] the target is c-Jun N-terminal kinase, JNK (Homo sapiens) (UniProt P45983+P53779+P45984). Description: Inhibition of recombinant human FGF2-induced JNK phosphorylation in HUVEC cells by Western blot. It is filed as cell-based.
Series [9] has as its system HUVEC. Description: Cytotoxicity against HUVEC cells. Type of series: cell-based. The following applies: human. Put shortly: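 Cytotoxicity was taken from HUVEC proliferation run without rhFGF-2 stimulation, and the value was reported as the minimum cytotoxic concentration.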
Series [10] concerns the target RAC-alpha serine/threonine-protein kinase (Homo sapiens) (UniProt P31749). Description: Inhibition of recombinant human FGF2-induced AKT phosphorylation in HUVEC cells by Western blot. It is filed as cell-based.

Molecules are shown by their SMILES. The source made the active and inactive calls. The calls are words filed in the database; no cut-off is given here.

Sequence of Platelet-derived growth factor receptor beta (P09619 whole entry): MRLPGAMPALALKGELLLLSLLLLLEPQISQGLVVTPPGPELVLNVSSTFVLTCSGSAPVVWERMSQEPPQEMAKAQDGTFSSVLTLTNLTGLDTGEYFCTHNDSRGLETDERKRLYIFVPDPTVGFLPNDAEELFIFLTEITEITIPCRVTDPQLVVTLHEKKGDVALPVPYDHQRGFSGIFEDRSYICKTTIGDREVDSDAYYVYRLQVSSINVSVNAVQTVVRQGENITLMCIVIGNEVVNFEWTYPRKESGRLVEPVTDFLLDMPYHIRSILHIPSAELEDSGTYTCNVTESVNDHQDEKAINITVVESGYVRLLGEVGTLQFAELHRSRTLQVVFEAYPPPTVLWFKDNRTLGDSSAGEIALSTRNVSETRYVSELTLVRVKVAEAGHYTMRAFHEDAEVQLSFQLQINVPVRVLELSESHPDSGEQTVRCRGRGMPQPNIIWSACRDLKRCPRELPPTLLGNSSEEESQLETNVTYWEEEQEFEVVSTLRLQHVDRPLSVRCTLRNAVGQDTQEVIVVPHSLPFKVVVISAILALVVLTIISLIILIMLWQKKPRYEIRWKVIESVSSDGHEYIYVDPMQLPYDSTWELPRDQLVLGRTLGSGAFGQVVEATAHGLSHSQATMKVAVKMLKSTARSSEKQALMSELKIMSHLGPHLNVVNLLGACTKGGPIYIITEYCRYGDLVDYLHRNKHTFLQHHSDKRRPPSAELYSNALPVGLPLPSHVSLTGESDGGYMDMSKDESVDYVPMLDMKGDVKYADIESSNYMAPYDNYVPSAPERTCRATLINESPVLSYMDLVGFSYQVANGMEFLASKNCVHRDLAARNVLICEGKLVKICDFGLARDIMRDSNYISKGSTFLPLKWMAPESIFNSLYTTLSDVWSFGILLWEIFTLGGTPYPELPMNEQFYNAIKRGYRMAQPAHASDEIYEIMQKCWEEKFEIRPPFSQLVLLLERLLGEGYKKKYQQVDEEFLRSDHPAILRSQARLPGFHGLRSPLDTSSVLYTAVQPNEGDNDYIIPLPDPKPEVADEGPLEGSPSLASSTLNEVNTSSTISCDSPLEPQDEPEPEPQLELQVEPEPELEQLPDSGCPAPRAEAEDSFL
Sequence of Epidermal growth factor receptor (P00533 whole entry): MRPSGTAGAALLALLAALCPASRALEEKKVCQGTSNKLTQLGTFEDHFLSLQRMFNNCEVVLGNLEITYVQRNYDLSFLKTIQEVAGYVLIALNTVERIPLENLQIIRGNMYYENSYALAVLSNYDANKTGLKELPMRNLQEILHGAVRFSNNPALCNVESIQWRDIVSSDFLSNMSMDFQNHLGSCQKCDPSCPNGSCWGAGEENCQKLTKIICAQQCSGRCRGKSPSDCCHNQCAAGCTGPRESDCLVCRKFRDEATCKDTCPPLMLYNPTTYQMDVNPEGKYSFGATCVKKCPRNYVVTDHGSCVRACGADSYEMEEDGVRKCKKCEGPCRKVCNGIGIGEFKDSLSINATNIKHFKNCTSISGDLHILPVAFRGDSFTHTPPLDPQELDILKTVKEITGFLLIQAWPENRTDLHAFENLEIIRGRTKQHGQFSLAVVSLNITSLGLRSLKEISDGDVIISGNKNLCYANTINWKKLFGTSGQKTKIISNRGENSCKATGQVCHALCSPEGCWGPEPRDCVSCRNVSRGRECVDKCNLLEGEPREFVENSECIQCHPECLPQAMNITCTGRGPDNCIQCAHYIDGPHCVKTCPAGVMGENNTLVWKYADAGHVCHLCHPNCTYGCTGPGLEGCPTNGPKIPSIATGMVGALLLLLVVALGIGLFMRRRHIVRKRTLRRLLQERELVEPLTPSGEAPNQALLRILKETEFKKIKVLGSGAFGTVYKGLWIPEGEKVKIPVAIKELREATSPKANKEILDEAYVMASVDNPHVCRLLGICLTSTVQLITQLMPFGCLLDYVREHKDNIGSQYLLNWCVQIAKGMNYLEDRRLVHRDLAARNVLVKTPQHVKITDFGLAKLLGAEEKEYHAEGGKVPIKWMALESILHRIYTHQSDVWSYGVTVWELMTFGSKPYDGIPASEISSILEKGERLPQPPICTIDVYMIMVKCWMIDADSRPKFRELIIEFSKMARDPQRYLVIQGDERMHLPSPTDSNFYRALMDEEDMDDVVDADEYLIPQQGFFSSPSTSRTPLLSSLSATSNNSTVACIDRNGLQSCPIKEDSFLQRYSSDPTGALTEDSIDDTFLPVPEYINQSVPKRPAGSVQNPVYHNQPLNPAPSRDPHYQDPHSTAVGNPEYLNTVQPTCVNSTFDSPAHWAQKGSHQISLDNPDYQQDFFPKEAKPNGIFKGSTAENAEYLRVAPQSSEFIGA
Sequence of Vascular endothelial growth factor receptor 2 (P35968 whole entry): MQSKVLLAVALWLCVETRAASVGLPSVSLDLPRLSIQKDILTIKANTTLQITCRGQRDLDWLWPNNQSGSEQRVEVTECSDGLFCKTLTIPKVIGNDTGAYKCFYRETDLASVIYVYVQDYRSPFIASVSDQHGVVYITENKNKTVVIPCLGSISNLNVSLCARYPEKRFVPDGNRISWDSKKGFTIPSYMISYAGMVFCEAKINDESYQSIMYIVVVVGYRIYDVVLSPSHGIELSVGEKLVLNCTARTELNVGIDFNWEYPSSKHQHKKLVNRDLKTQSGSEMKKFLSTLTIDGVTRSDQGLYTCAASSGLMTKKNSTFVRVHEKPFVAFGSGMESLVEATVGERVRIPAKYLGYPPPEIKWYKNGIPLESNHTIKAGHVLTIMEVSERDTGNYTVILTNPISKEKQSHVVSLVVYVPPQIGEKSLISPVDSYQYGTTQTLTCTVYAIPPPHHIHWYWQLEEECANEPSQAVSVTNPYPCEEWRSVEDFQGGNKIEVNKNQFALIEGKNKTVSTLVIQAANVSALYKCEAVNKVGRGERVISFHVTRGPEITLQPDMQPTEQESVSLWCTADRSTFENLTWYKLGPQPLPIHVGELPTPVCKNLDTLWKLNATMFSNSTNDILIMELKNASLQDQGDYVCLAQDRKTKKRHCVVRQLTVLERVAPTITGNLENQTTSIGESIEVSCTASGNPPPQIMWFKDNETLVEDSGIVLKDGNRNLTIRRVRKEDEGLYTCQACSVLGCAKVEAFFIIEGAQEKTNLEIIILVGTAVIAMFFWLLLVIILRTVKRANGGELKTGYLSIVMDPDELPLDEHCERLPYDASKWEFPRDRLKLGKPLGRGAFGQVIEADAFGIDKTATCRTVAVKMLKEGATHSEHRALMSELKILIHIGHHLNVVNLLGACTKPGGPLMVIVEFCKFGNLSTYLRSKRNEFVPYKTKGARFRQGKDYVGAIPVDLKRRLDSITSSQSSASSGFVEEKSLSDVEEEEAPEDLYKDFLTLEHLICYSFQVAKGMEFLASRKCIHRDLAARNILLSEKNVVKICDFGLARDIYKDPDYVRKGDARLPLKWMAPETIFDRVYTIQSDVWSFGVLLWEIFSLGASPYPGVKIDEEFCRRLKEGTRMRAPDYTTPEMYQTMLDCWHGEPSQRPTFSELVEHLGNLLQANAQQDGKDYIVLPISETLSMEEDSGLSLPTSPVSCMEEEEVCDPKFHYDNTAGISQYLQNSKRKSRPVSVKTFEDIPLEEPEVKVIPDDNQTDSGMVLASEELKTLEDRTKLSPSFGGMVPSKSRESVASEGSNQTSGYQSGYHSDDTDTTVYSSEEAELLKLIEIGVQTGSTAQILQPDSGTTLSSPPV
Sequence of Fibroblast growth factor receptor 1 (P11362 whole entry): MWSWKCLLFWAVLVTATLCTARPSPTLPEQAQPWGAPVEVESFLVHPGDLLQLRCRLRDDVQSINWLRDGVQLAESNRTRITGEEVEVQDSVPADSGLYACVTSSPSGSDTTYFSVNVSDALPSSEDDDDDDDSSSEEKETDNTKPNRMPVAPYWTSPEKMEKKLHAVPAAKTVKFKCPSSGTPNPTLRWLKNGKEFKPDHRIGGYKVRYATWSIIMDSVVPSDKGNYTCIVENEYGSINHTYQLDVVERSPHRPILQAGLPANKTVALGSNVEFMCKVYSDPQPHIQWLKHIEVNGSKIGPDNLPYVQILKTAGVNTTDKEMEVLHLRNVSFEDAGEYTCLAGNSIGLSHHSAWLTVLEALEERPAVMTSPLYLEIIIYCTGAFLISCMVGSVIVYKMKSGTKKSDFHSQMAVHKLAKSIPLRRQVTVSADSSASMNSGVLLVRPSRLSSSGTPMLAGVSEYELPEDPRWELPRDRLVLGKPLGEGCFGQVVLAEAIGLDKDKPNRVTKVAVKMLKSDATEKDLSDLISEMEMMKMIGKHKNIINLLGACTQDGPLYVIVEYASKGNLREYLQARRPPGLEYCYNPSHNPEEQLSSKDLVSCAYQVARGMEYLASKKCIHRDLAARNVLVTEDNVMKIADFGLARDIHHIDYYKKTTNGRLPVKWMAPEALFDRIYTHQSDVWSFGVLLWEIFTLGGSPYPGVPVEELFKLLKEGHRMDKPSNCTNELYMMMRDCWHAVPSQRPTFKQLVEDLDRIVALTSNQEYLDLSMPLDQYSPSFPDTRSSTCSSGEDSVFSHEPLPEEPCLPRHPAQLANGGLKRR
Sequence of RAC-alpha serine/threonine-protein kinase (Homo sapiens) (P31749 whole entry): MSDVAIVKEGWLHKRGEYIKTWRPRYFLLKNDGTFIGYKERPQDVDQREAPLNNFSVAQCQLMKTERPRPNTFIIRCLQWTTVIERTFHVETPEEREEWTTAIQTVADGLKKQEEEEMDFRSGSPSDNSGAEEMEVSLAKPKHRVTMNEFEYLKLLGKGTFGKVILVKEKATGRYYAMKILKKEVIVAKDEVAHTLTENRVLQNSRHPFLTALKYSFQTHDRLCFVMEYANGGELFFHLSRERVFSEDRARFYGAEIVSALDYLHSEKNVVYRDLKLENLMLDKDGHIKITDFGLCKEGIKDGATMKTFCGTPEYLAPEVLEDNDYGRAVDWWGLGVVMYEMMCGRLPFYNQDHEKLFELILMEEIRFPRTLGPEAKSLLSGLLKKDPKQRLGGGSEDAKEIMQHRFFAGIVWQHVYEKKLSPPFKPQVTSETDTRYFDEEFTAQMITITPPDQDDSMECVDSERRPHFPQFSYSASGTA

For the compound `COc1cc(OC)cc(-c2ccc3c(c2)NC(=O)/C3=C\c2[nH]c(C)c(CCC(=O)O)c2C)c1`, the IC50 in the series on HUVEC [1] is 18200 nM; in [2] it was 780 nM; in series [3], above 100000 nM; in series [4], 520 nM; in [5], 930 nM.
In the case of `Cc1[nH]c(/C=C2\C(=O)Nc3ccc(C(=O)NNc4ccccc4)cc32)c(C)c1CCC(=O)O`, the IC50 is 27400 nM with HUVEC [1]; 40 nM in series [2]; 3480 nM in [3]; 100 nM in [4]; 70 nM in series [5]. Also, the minimal effective concentration with HUVEC [1] came to 10 µM. For the same compound, the outcome (in the series on HUVEC [6]; in series [8]; in series [10]) was Active. The Activity entry is “Dose-dependent effect” in the series on HUVEC [7] and 50 µM in the series on HUVEC [9].
For `Cc1[nH]c(/C=C2\C(=O)Nc3ccc(C(=O)NNc4ccc(C#N)cc4)cc32)c(C)c1CCC(=O)O`, the minimal effective concentration in the series with HUVEC [1] is above 50 µM. In the series on HUVEC [9], this compound gave an Activity of 50 µM.
`Cc1[nH]c(/C=C2\C(=O)Nc3ccc(C(=O)NNc4ccccc4Cl)cc32)c(C)c1CCC(=O)O`: the minimal effective concentration in the series with HUVEC [1] is 50 µM.
`Cc1[nH]c(/C=C2\C(=O)Nc3ccccc32)c(C)c1CCC(=O)O` [ORANTINIB]: in the series on HUVEC [1], the IC50 was above 50000 nM and the minimal effective concentration was determined as 10 µM. In addition, half-maximal inhibition in series [2] (IC50) required 50 nM.
`Cc1[nH]c(/C=C2\C(=O)Nc3ccc(C(=O)NNc4ccccc4[N+](=O)[O-])cc32)c(C)c1CCC(=O)O`: in the series with HUVEC [1], the minimal effective concentration was determined as 50 µM. Besides, the Activity in the series with HUVEC [9] was found to be 50 µM.
In the case of `Cc1[nH]c(/C=C2\C(=O)Nc3ccc(C(=O)NNc4ccc(C(F)(F)F)cc4)cc32)c(C)c1CCC(=O)O`, the minimal effective concentration in the series on HUVEC [1] was determined as 50 µM. Besides, the Activity in the series with HUVEC [9] worked out at 50 µM.
